Results pooled from the literature.
Target: Platelet-derived growth factor receptor alpha (PDGFRA, Homo sapiens, UniProt P16234)

COC(=O)Nc1nc2ccc(C(=O)c3ccccc3)cc2[nH]1  remaining binding (cell-free assay; competition with immobilised ligand; 10 µM): 7.8%
CCN1CCN(Cc2ccc(C(=O)Nc3ccc(C)c(Oc4ccc5c(c4)CC(=O)N5)c3)cc2C(F)(F)F)CC1  remaining binding (binding; competition with immobilised ligand; 1 µM): 100%
C[C@H]1CCN(c2nccc(-c3cnn4ncccc34)n2)C1  remaining binding (binding; 1 µM): 83%
Cn1cc(Cl)c2c(Oc3c(F)cc(Nc4cc(Cl)nc(N)n4)cc3F)ccnc21  remaining binding (cell-free assay; competition with immobilised ligand; 0.1 µM): 98%
CN(C)c1nccc(-c2cnn3ncccc23)n1  remaining binding (binding; 1 µM): 100%
COc1cnc(Nc2cccc(S(N)(=O)=O)c2)nc1N1CCN(c2ccccc2)C(=O)C1  remaining binding (binding; competition with immobilised ligand; 1 µM): 82%
Cc1cnc(Nc2ccc(C(=O)N3CCC(N4CCCC4)CC3)cc2)nc1-c1cc2ccccc2s1  remaining binding (binding; competition with immobilised ligand; 1 µM): 14%
COc1cccc(CNC(=O)c2nc3scc(COCc4ccc(C(=O)O)cc4)c3c(=O)[nH]2)c1  remaining binding (cell-free assay; competition with immobilised ligand; 1 µM): 56.3%
Nc1ncc2c(n1)-c1c([nH]c3ccc(C#CC4CC4)cc13)CCCC2  remaining binding (binding; competition with immobilised ligand; 1 µM): 76%
C[C@@H](c1ccc(-n2cnc3c(N)ncnc32)cc1)N1CCc2nn(C)c(Cc3ccccc3)c2C1=O  remaining binding (binding; competition with immobilised ligand; 0.1 µM): 20%
O=C(NCCCN1CCOCC1)c1ccc(Nc2nccc(-c3cc4ccccc4s3)n2)cc1  remaining binding (binding; competition with immobilised ligand; 1 µM): 64%
CC1=C(C#N)C(c2ccc3c(c2)c(NC(=O)c2ccccc2C)nn3C)C(C#N)=C(C)N1  remaining binding (cell-free assay; competition with immobilised ligand; 1 µM): 86%
CNC(=O)[C@@H]1CC[C@@H](n2c(-c3ccc4cnccc4c3)nc3ccc(C(=O)NCc4cccc(C(N)=O)c4)cc32)C1  remaining binding (binding; competition with immobilised ligand; 1 µM): 100%
N[C@H]1CCN(c2nccc(-c3cnn4ncccc34)n2)C1  remaining binding (binding; 1 µM): 90%
COc1ncc2cc3ccccc3nc2c1C#N  remaining binding (cell-free assay; competition with immobilised ligand; 5 µM): 83%
COCCOc1nc(-c2ccc(Cl)nc2)nc2c1CN(C(=O)c1ncn3ccccc13)CC2  remaining binding (cell-free assay; competition with immobilised ligand; 0.1 µM): 100%
C=CC(=O)N1CCC(C(=O)NCC(=O)N2CCN(c3nc(-c4cnc(N)nc4C(F)F)nc(N4CCOCC4)n3)CC2)CC1  remaining binding (binding; competition with immobilised ligand; 1 µM): 91%
O=C(NCC1CCOCC1)c1n[nH]cc1NC(=O)c1c(F)cccc1F  remaining binding (binding; competition with immobilised ligand; 1 µM): 84%
CN(CCCC(F)(F)F)c1nccc(-c2cnn3ncccc23)n1  remaining binding (binding; 1 µM): 100%
C[C@@H]1CN(c2ccc3ncc(-c4ccc5[nH]nc(C6CC6)c5c4)n3n2)C[C@H](C)O1  remaining binding (binding; competition with immobilised ligand; 0.5 µM): 76%
COc1ccc2c(c1)O[C@@H](c1ccc(OC)c(OC)c1)C[C@H]2NC(=O)C1(c2ccc3c(c2)OC(F)(F)O3)CC1  remaining binding (cell-free assay; competition with immobilised ligand; 1 µM): 78%
Cc1cnn2ncc(-c3ccnc(N(C)C)n3)c2c1  remaining binding (binding; 1 µM): 97%
CSc1cccnc1N1CCN(Cc2nc3ccccc3[nH]2)CC1  remaining binding (cell-free assay; competition with immobilised ligand; 1 µM): 89%
F[C@@H]1CCN(c2nccc(-c3cnn4ncccc34)n2)C1  remaining binding (binding; 1 µM): 100%
CNCc1ccccc1-c1csc([C@H](C)Nc2nc(C)nc3cc(OC)c(OC)cc23)c1  remaining binding (cell-free assay; competition with immobilised ligand; 1 µM): 92%
O=C(c1ccc(Nc2ncc(Cl)c(-c3ccc(Cl)s3)n2)cc1)N1CCC(N2CCCC2)CC1  remaining binding (binding; competition with immobilised ligand; 1 µM): 3.4%
